Consider 14 molecules from PMC4025951 (Neurochemical research, 2013).

Values joined by “and” are separate entries in the source; they are usually repeats but may differ in a detail not shown here. Equal values may be shown once. Read-outs that look alike come from different tables or passages of the source. Where only a bound is given, the exact number is not on record here.

The test system of assay [1] is VGLUT. The assay is described as follows: Vesicular glutamate uptake into synaptic vesicles. The format is biochemical, rat.
For assay [2], the system named is plasma membrane glutamate transporter. The assay is described as follows: Na+-dependent synaptosomal glutamate uptake. Type of assay: biochemical, rat. To be noted: for Glutamate uptake / %Control: 50 μM test agent; for Glutamate uptake: Na+-dependent [3H]glutamate uptake into synaptosomes; for %Control: synaptosomal glutamate uptake. In a few lines: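 Rat cerebrum synaptosomes (100 μg protein) were incubated 10 min at 37 °C in Krebs solution with 1 μM [3H]glutamate (5 Ci/mmol), ± 50 μM test agent. Na+-dependent uptake was NaCl minus choline chloride values, in dpm and % of control.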

For assay [3], the system named is VGLUT. The note with it: ref [25], cited from earlier work.
Assay [4] deals with VGLUT. As to the kind of experiment: Kinetics of vesicular glutamate uptake with Brilliant Yellow. Type of assay: biochemical, rat. To be noted: competitive with glutamate; 0, 40, 60 and 80 nM Brilliant Yellow; n=3.
Assay [5] deals with T1, vesicular GABA transporter (Bos taurus, UniProt G3N354).
T1 sequence (G3N354 1-526): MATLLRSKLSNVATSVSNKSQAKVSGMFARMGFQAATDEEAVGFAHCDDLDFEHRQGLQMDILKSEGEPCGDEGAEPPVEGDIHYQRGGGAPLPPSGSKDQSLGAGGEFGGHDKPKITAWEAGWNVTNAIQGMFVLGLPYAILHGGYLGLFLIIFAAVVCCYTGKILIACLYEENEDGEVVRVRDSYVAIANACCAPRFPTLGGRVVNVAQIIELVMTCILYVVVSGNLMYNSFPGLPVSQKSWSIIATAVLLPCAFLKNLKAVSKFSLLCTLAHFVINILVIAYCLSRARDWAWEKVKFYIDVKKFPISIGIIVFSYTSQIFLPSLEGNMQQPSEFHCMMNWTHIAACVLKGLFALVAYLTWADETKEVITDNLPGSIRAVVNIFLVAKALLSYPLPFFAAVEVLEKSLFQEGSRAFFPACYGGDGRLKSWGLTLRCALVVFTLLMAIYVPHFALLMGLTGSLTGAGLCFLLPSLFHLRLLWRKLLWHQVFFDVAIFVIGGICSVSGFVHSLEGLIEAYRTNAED
As to the kind of experiment: Vesicular GABA uptake into synaptic vesicles. Type of assay: biochemical, bovine. The note with it: concentrations up to 50 μM. In short, it runs like this: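 Crude calf cerebral cortex synaptic vesicles in 20 mM K-Hepes pH 7.4, 4 mM MgSO4, 4 mM KCl, 0.25 M sucrose. Pre-incubated 10 min at 30 °C with varied test compound concentrations. Then 2 mM ATP plus 50 μM [3H]GABA for 10 min. Filtered and washed with 0.15 M KCl.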

Where [6] appears, read: Table 3, Brilliant Yellow analogs, vesicular glutamate uptake.
Where [7] appears, read: Table 1, rat brain synaptic vesicles, 50 μM [3H]glutamate ± ATP, 10-min incubation.

One may read the IC50 as the concentration at which inhibition is half-maximal. Take `O=[N+]([O-])c1ccc(C=Cc2ccc([N+](=O)[O-])cc2S(=O)(=O)O)c(S(=O)(=O)O)c1` [4,4’-Dinitrostilbene-2,2’-disulfonate, 4,4’-dinitrostilbene-2,2’-disulfonate]: the IC50 in assay [1] (setting [6]) is 1690 ± 110 nM. Molecule `COc1cc(N=Nc2c(C)cc(C)cc2S(=O)(=O)[O-])c(C)cc1N=Nc1c(S(=O)(=O)[O-])cc2cc(Nc3ccccc3)ccc2c1O.[Na+].[Na+]` [Direct Violet 51] displayed an IC50 in assay [1] (setting [7]) of 148 ± 31 nM. Also, in assay [2], the Glutamate uptake is recorded as 258,020 dpm and the “%Control” value is recorded as 104%. For `O=S(=O)(O)c1cc(NS(=O)(=O)c2ccccc2)ccc1C=Cc1ccc(NS(=O)(=O)c2ccccc2)cc1S(=O)(=O)O` [4,4’-diphenylsulfonamidostilbene-2,2’-disulfonate], the IC50 in assay [1] (setting [6]) is greater than 50000 nM.

In assay [1] (setting [7]), `O=S(=O)(O)c1cc(S(=O)(=O)O)c2c(N=Nc3ccc(N=Nc4ccccc4)cc3)c(O)ccc2c1` [Brilliant Crocein MOO] registered a concentration for half-maximal inhibition (IC50) of 7700 nM.

With `Nc1ccc(C=Cc2ccc(N)cc2S(=O)(=O)O)c(S(=O)(=O)O)c1` [4,4-Diaminostilbene-2,2’-disulfonate, 4,4’-diaminostilbene-2,2’-disulfonate], in assay [1] (setting [6]), the IC50 is greater than 50000 nM. As for Nitrazine Yellow, the concentration for half-maximal inhibition (IC50) in assay [1] (setting [7]) worked out at 4400 nM. On the same count and under the same terms, the result for `O=S(=O)(O)c1ccc2c(N=Nc3cccc4ccccc34)c(O)c(S(=O)(=O)O)cc2c1` [Bordeau R] reads 6500 nM.

Consider `O=C([O-])C1=NN(c2ccc(S(=O)(=O)[O-])cc2)C(=O)C1N=Nc1ccc(S(=O)(=O)[O-])cc1.[Na+].[Na+].[Na+]` (centres unmarked) [Tartrazine], for which, in assay [1], the “Inhibitory activity on vesicular glutamate uptake” value was “rather inactive”. The IC50 in assay [1] (setting [7]) was greater than 50000 nM. As for `O=C(Nc1ccc(C=Cc2ccc(NC(=O)c3ccccc3)cc2S(=O)(=O)O)c(S(=O)(=O)O)c1)c1ccccc1` [4,4’-dibenzamidostilbene-2,2’-disulfonate], the IC50 in assay [1] (setting [6]) stood at 2000 nM. The term Ki denotes the equilibrium dissociation constant of an inhibitor or competing ligand from its target. With `Cc1cc(-c2ccc(/N=N/c3c(S(=O)(=O)O)cc4cc(S(=O)(=O)O)cc(N)c4c3O)c(C)c2)ccc1/N=N/c1c(S(=O)(=O)O)cc2cc(S(=O)(=O)O)cc(N)c2c1O` [Trypan Blue], the concentration for half-maximal inhibition (IC50) in assay [3] ([26]) is 49 nM. For the same molecule, the Ki in assay [3] is roughly 50 nM. Regarding `O=S(=O)([O-])c1cc(N=Nc2ccc(O)cc2)ccc1/C=C/c1ccc(N=Nc2ccc(O)cc2)cc1S(=O)(=O)[O-].[Na+].[Na+]` [Brilliant Yellow], the concentration for half-maximal inhibition (IC50) in assay [1] (setting [7]) was 44 ± 7 nM; in assay [1] (setting [6]) it was 44 ± 6 nM. In assay [1] (at 0.3 μM), the “Inhibition of vesicular glutamate uptake” value is on record as 80%. In assay [4], the inhibitory constant (Ki) is 12 nM and 12.5 nM. For the same molecule, in assay [5], the “Effect on vesicular GABA uptake” value is on record as “affected neither”. The Glutamate uptake in assay [2] is listed as 279,032 dpm. For the same molecule, in assay [2], the “%Control” value is 112%. The “Effect on synaptosomal glutamate uptake” value in assay [2] (concentrations up to 50 μM) is given as “affected neither”. In turn, `CC(=O)Nc1ccc(C=Cc2ccc(NC(C)=O)cc2S(=O)(=O)O)c(S(=O)(=O)O)c1` [4,4-Diacetamidostilbene-2,2’-disulfonate, 4,4’-diacetamidostilbene-2,2’-disulfonate] had a 50% inhibitory concentration (IC50) in assay [1] (setting [6]) greater than 50000 nM. For Sulforhodamine, the “Inhibitory activity on vesicular glutamate uptake” value in assay [1] is “rather inactive”. The 50% inhibitory concentration (IC50) in assay [1] (setting [7]) was greater than 50000 nM. For `CCOc1ccc(N=Nc2ccc(/C=C/c3ccc(N=Nc4ccc(OCC)cc4)cc3S(=O)(=O)O)c(S(=O)(=O)O)c2)cc1` [Chrysophenine], half-maximal inhibition in assay [1] (setting [6]) (IC50) required 266 ± 70 nM.
